Results from ChEMBL document CHEMBL1145196, “Medicinal chemistry driven approaches toward novel and selective serotonin 5-HT6 receptor ligands” (J Med Chem, 2005).

Experiments:
[1] = biological target: T1, 5-hydroxytryptamine receptor 6 (Homo sapiens, UniProt P50406); test: Inhibition of [3H]LSD binding to human 5-hydroxytryptamine 6 receptor expressed in HEK293 cells; type: cell-based
In short: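 Bound ligand collected on polyethylenimine-pretreated glass fiber filters, washed with 50 mM Tris Cl pH 7.4, counted by liquid scintillation. Nonspecific binding defined with 100 µM serotonin. Competition data fitted by LIGAND; triplicate determinations per point.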

[2] = biological target: T1, 5-hydroxytryptamine receptor 6; test: Antagonist activity against cAMP accumulation in C6 cells expressing 5-hydroxytryptamine 6 receptor; type: functional, cell-based; conditions: Rattus norvegicus, filed as antagonist
In short: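 C6 cells detached with trypsin 2 h before assay, seeded ~50 000 cells/well. Compounds added with or without forskolin for 30 min. Data are means of at least three separate experiments.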

[3] = biological target: T1, 5-hydroxytryptamine receptor 6; test: Partial agonist activity against cAMP accumulation in C6 cells expressing 5-hydroxytryptamine 6 receptor; type: functional, cell-based; conditions: Rattus norvegicus, filed as partial agonist
[4] = biological target: T1, 5-hydroxytryptamine receptor 6; test: Agonist activity against cAMP accumulation in C6 cells expressing 5-hydroxytryptamine 6 receptor; type: functional, cell-based; conditions: Rattus norvegicus, filed as agonist
[5] = biological target: T1, 5-hydroxytryptamine receptor 6; test: Binding affinity for human 5-hydroxytryptamine 6 receptor

T1 sequence (P50406 whole entry): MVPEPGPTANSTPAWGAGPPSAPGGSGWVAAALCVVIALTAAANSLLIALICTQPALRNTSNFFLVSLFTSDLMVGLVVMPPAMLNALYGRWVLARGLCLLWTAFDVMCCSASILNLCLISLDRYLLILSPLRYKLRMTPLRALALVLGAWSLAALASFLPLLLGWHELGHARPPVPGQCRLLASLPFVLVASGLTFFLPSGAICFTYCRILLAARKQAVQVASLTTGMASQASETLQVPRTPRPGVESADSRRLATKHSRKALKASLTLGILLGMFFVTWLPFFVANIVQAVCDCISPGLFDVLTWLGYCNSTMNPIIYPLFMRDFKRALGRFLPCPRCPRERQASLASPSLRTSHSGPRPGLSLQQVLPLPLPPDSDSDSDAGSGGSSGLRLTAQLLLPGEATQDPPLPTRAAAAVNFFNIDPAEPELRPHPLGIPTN

SMILES	Ki [1] [nM]	Activity [2]	also measured
O=S(=O)(Nc1ccc2ccn(CCN3CCCC3)c2c1)c1c(Cl)nc2sccn12	52.2	Antagonist	
O=S(=O)(CCc1cccc2ccccc12)Nc1ccc2ccn(CCN3CCCC3)c2c1	195	Antagonist	
O=S(=O)(Nc1ccc2[nH]cc(CCN3CCOCC3)c2c1)c1ccc2ccccc2c1	132	Antagonist	
CN(C)C(=O)C(=O)c1c[nH]c2ccc(NS(=O)(=O)c3c(Cl)nc4sccn34)cc12		Antagonist	
O=S(=O)(Nc1ccc2[nH]cc(CCN3CCCC3)c2c1)c1cccc2ccccc12	4.5	Antagonist	
Cc1cc2cc(NS(=O)(=O)c3ccc4ccccc4c3)ccc2n1CCN(C)C	85.8	Antagonist	
O=S(=O)(Nc1ccc2c(ccn2CCN2CCCC2)c1)c1c(Cl)nc2sccn12	9.8	Antagonist	
CNc1cc(NS(=O)(=O)c2ccc(N)cc2)nc(NC)n1	44.7		
Cc1c(S(=O)(=O)Nc2ccc3[nH]cc(CCN4CCCC4)c3c2)sc2ccc(Cl)cc12	4		Activity [3]: Partial agonist
CCN(CC)CCc1c[nH]c2ccc(NS(=O)(=O)c3cccc4c(Cl)cccc34)cc12	3.3		Activity [3]: Partial agonist
CN(C)CCn1ccc2cc(NS(=O)(=O)c3c(Cl)nc4sccn34)ccc21		Antagonist	
CCN(CC)C(=O)C(=O)c1c[nH]c2ccc(NS(=O)(=O)c3cccc4ccccc34)cc12	> 1000		
CN(C)CCc1c[nH]c2ccc(NS(=O)(=O)c3ccc4c(Cl)cccc4c3)cc12	0.2	Antagonist	
CN(C)CCn1ccc2c(NS(=O)(=O)c3cccc4ccccc34)cccc21	64.7	Antagonist	
CCN(CC)CCn1ccc2cc(NS(=O)(=O)c3ccc4ccccc4c3)ccc21	140	Antagonist	
Cc1c(S(=O)(=O)Nc2ccc3[nH]cc(C(=O)C(=O)N(C)C)c3c2)sc2ccc(Cl)cc12	> 1000		
CN1CCC(c2c[nH]c3ccc(NS(=O)(=O)c4cccc5c(Cl)cccc45)cc23)CC1	9.6	Antagonist	
Cc1cccc2c1N(C1CCN(S(=O)(=O)c3cccc4c(N(C)C)cccc34)CC1)C(=O)OC2	336	Antagonist	
Cc1c(S(=O)(=O)Nc2ccc3ccn(CCN4CCCC4)c3c2)sc2ccc(Cl)cc12	109	Antagonist	
COc1ccc(Br)cc1S(=O)(=O)N1CCC(N2C(=O)OCc3cccc(C)c32)CC1	> 1000		
Cc1c(S(=O)(=O)Nc2cccc3c2cc(C)n3CCN(C)C)sc2ccc(Cl)cc12	57.7	Antagonist	
Cc1c(S(=O)(=O)Nc2ccc3[nH]cc(C4CCN(C)CC4)c3c2)sc2ccc(Cl)cc12	1	Antagonist	
Cc1cc2cc(NS(=O)(=O)c3cccc4ccccc34)ccc2n1CCN(C)C	124	Antagonist	

SMILES	Ki [1] [nM]	Activity [2]	also measured
CCN(CC)CCn1ccc2cc(NS(=O)(=O)c3c(Cl)nc4sccn34)ccc21	97.3	Antagonist	
O=C1OCc2ccccc2N1C1CCN(S(=O)(=O)c2cccc3cccnc23)CC1		Antagonist	
Cc1cccc2c1N(C1CCN(S(=O)(=O)c3cccc4cccnc34)CC1)C(=O)OC2		Antagonist	
CCN(CC)CCc1c[nH]c2ccc(NS(=O)(=O)c3sc4ccc(Cl)cc4c3C)cc12	0.3		Activity [4]: Agonist
Cc1c(S(=O)(=O)Nc2ccc3[nH]cc(CN(C)C)c3c2)sc2ccc(Cl)cc12	5.3	Antagonist	
CN1CC=C(c2cn(S(=O)(=O)c3cccc4ccccc34)c3ccc(F)cc23)CC1			Ki [5]: < 50 nM
Cc1c(S(=O)(=O)Nc2ccc3ccn(CCN(C)C)c3c2)sc2ccc(Cl)cc12			Activity [3]: Partial agonist
Cc1c(S(=O)(=O)Nc2ccc3cc(C)n(CCN(C)C)c3c2)sc2ccc(Cl)cc12	> 1000		
CCN(CC)C(=O)C(=O)c1c[nH]c2ccc(NS(=O)(=O)c3c(Cl)nc4sccn34)cc12		Antagonist	
O=S(=O)(Nc1ccc2c(ccn2CCCN2CCCCC2)c1)c1c(Cl)nc2sccn12	> 1000		
CN(C)CCn1ccc2cc(NS(=O)(=O)c3ccc4ccccc4c3)ccc21	57.7	Antagonist	
CN1CCC(c2c[nH]c3ccc(NS(=O)(=O)c4cccc5ccccc45)cc23)CC1		Antagonist	
CCCN(CCC)CCc1c[nH]c2ccc(NS(=O)(=O)c3sc4ccc(Cl)cc4c3C)cc12	0.5		Activity [3]: Partial agonist
CCCN(CCC)CCc1c[nH]c2ccc(NS(=O)(=O)c3ccc4ccccc4c3)cc12	3.9		Activity [3]: Partial agonist
O=S(=O)(Nc1ccc2c(ccn2CCN2CCCCC2)c1)c1c(Cl)nc2sccn12	31.4	Antagonist	
Cc1c(S(=O)(=O)Nc2ccc3[nH]cc(CCN4CCOCC4)c3c2)sc2ccc(Cl)cc12	15.1	Antagonist	
Cc1cc2cc(NS(=O)(=O)c3c(Cl)nc4sccn34)ccc2n1CCN(C)C	74.6	Antagonist	
CCN(CC)CCc1c[nH]c2ccc(NS(=O)(=O)c3ccc4ccccc4c3)cc12	40.8		
O=S(=O)(Nc1ccc2ccn(CCN3CCCC3)c2c1)c1ccc2ccccc2c1	101	Antagonist	
Cc1cccc2c1N(C1CCN(S(=O)(=O)c3csc4ccccc34)CC1)C(=O)OC2	124	Antagonist	
CCN(CC)CCc1c[nH]c2ccc(NS(=O)(=O)c3ccc(-c4ccccc4)cc3)cc12			Activity [4]: Agonist
CN1CCN(C2Cc3ccccc3Sc3ccc(Cl)cc32)CC1 (centres undefined) [CLOROTEPINE]			Ki [5]: < 50 nM
CCc1[nH]c2ccc(OC)cc2c1CCN(C)C			Ki [5]: < 50 nM

SMILES	Ki [1] [nM]	Activity [2]	also measured
COc1ccc(OC)c(S(=O)(=O)N2CCC(N3C(=O)OCc4cccc(C)c43)CC2)c1	131	Antagonist	
O=S(=O)(Nc1ccc2[nH]cc(CCN3CCCC3)c2c1)c1ccc2ccccc2c1	4.3		Activity [3]: Partial agonist
O=C1OCc2ccccc2N1C1CCN(S(=O)(=O)c2csc3ccccc23)CC1	126	Antagonist	
CCN(CC)C(=O)C(=O)c1c[nH]c2ccc(NS(=O)(=O)c3cccc4cccnc34)cc12	> 1000		
CCN(CC)CCCc1c[nH]c2ccc(NS(=O)(=O)c3ccc4ccccc4c3)cc12	163	Antagonist	
CN(C)CCc1c[nH]c2ccc(NS(=O)(=O)c3c(Cl)nc4sccn34)cc12			Activity [3]: Partial agonist
CCN(CC)CCn1ccc2cc(NS(=O)(=O)c3cccc4ccccc34)ccc21	116	Antagonist	
CCCCN(CCCC)CCc1c[nH]c2ccc(NS(=O)(=O)c3cccc4ccccc34)cc12	7.2	Antagonist	
CN1CCN(C2=Nc3ccccc3Oc3ccc(Cl)cc32)CC1 [LOXAPINE]			Ki [5]: < 50 nM
OCCN1CCN(CCCN2c3ccccc3Sc3ccc(C(F)(F)F)cc32)CC1 [FLUPHENAZINE]			Ki [5]: < 50 nM
O=C1OCc2ccccc2N1C1CCN(S(=O)(=O)c2cccc3ccccc23)CC1		Antagonist	
CN(C)CCc1c[nH]c2ccc(NS(=O)(=O)c3cccc4ccccc34)cc12	0.8		Activity [3]: Partial agonist
CN(C)CCn1ccc2cc(NS(=O)(=O)Cc3ccccc3)ccc21	> 1000		
COc1ccc2c(c1)c(CCN(C)C)cn2S(=O)(=O)c1ccccc1			Ki [5]: < 50 nM
O=S(=O)(Nc1ccc2ccn(CCN3CCCC3)c2c1)c1cccc2ccccc12	18.6	Antagonist	
CC(C)C[C@H]1C(=O)N2CCC[C@H]2[C@]2(O)O[C@](NC(=O)[C@@H]3C=C4c5cccc6[nH]c(Br)c(c56)C[C@H]4N(C)C3)(C(C)C)C(=O)N12 [BROMOCRIPTINE]			Ki [5]: < 50 nM
CN(C)CCc1c[nH]c2ccc(NS(=O)(=O)c3ccc(-c4ccccc4)cc3)cc12	0.4		Activity [4]: Agonist
O=S(=O)(Nc1ccc2[nH]cc(CCN3CCOCC3)c2c1)c1cccc2ccccc12	163	Antagonist	
CCN(CC)CCc1c[nH]c2ccc(NS(=O)(=O)c3cc(Cl)cc(Cl)c3)cc12			Activity [3]: Partial agonist
CNc1cc(NS(=O)(=O)c2ccc(N)cc2)cc(NC)n1	14.8		
Cc1c(S(=O)(=O)Nc2ccc3[nH]cc(CCN(C)C)c3c2)sc2ccc(Cl)cc12	0.1		Activity [4]: Agonist
CN(C)CCn1ccc2ccc(NS(=O)(=O)c3ccc4ccccc4c3)cc21		Antagonist	
CN(C)CCn1ccc2c(NS(=O)(=O)c3ccc4ccccc4c3)cccc21	14.9	Antagonist	
